Test results reported in ChEMBL document CHEMBL3804761, “Synthesis of a stable and orally bioavailable englerin analogue” (Bioorg Med Chem Lett, 2016).

Experiments:
Assay type in all cases: functional
[1] = Growth inhibition of human SW620 cells assessed as cell growth at 10 uM incubated for 48 hrs by sulforhodamine B assay relative to control; details: SW-620, 48 h, read-out: Activity
How it was run: (§1)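 Run in the standard NCI 60-cell-line screen. Cells were exposed to drug for two days, and the read-out was sulforhodamine B staining. Compound was tested at a single final concentration of 10 µM in every line, and results are reported as growth percent.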

[2] = Growth inhibition of human SF268 cells assessed as cell growth at 10 uM incubated for 48 hrs by sulforhodamine B assay relative to control; details: SF-268, 48 h, read-out: Activity; how it was run: as §1
[3] = Growth inhibition of human SNB19 cells assessed as cell growth at 10 uM incubated for 48 hrs by sulforhodamine B assay relative to control; details: SNB-19, 48 h, read-out: Activity; how it was run: as §1
M14 = test: Growth inhibition of human M14 cells assessed as cell growth at 10 uM incubated for 48 hrs by sulforhodamine B assay relative to control; details: M14, 48 h, read-out: Activity; how it was run: as §1
SK-MEL-5 = test: Growth inhibition of human SK-MEL-5 cells assessed as cell growth at 10 uM incubated for 48 hrs by sulforhodamine B assay relative to control; details: SK-MEL-5, 48 h, read-out: Activity; how it was run: as §1
[4] = Growth inhibition of human OVCAR5 cells assessed as cell growth at 10 uM incubated for 48 hrs by sulforhodamine B assay relative to control; details: OVCAR-5, 48 h, read-out: Activity; how it was run: as §1
ACHN [5] = test: Growth inhibition of human ACHN cells assessed as cell growth at 10 uM incubated for 48 hrs by sulforhodamine B assay relative to control; details: read-out: Activity; how it was run: as §1
[6] = Growth inhibition of human PC3 cells assessed as cell growth at 10 uM incubated for 48 hrs by sulforhodamine B assay relative to control; details: PC-3, 48 h, read-out: Activity; how it was run: as §1
[7] = Growth inhibition of human DU145 cells assessed as cell growth at 10 uM incubated for 48 hrs by sulforhodamine B assay relative to control; details: DU-145, 48 h, read-out: Activity; how it was run: as §1
[8] = Growth inhibition of human RXF393 cells assessed as cell growth at 10 uM incubated for 48 hrs by sulforhodamine B assay relative to control; details: RXF 393, 48 h, read-out: Activity; how it was run: as §1
[9] = Growth inhibition of human MOLT4 cells incubated for 48 hrs by sulforhodamine B assay; details: MOLT-4, 48 h
How it was run: (§2)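 NCI 60-cell-line panel, standard protocol. Cells exposed to compound for two days, growth read by sulforhodamine B staining. Tested at five 10-fold dilutions, top concentration 100 µM, to give dose-response curves.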

NCI-H460 = test: Growth inhibition of human NCI-H460 cells incubated for 48 hrs by sulforhodamine B assay; details: NCI-H460, 48 h; how it was run: as §2
[10] = Growth inhibition of human COLO205 cells incubated for 48 hrs by sulforhodamine B assay; details: COLO 205, 48 h; how it was run: as §2
[11] = Growth inhibition of human HCC2998 cells incubated for 48 hrs by sulforhodamine B assay; details: HCC 2998, 48 h; how it was run: as §2
[12] = Growth inhibition of human HCT116 cells incubated for 48 hrs by sulforhodamine B assay; details: HCT-116, 48 h; how it was run: as §2
[13] = Growth inhibition of human HCT15 cells incubated for 48 hrs by sulforhodamine B assay; details: HCT-15, 48 h; how it was run: as §2
KM12 = test: Growth inhibition of human KM12 cells incubated for 48 hrs by sulforhodamine B assay; details: KM12, 48 h; how it was run: as §2
SK-MEL-28 = test: Growth inhibition of human SK-MEL-28 cells incubated for 48 hrs by sulforhodamine B assay; details: SK-MEL-28, 48 h; how it was run: as §2
[14] = Growth inhibition of human UACC62 cells incubated for 48 hrs by sulforhodamine B assay; details: UACC-62, 48 h
How it was run: (§3)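 Tested in the standard NCI 60-cell-line protocol with two-day drug exposure and a sulforhodamine B endpoint. Compounds were first screened at a single final concentration of 10 µM, reported as growth percent. They were then run as five 10-fold dilutions starting from a high concentration of 100 µM to give dose-response curves.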

[15] = Growth inhibition of human OVCAR3 cells incubated for 48 hrs by sulforhodamine B assay; details: OVCAR-3, 48 h; how it was run: as §2
NCI/ADR-RES = test: Growth inhibition of human NCI/ADR-RES cells incubated for 48 hrs by sulforhodamine B assay; how it was run: as §2
786-0 = test: Growth inhibition of human 786-0 cells incubated for 48 hrs by sulforhodamine B assay; details: 786-0, 48 h; how it was run: as §2
A498 = test: Growth inhibition of human A498 cells incubated for 48 hrs by sulforhodamine B assay; details: A498, 48 h
ACHN [16] = test: Growth inhibition of human ACHN cells incubated for 48 hrs by sulforhodamine B assay; how it was run: as §2
[17] = Growth inhibition of human UO31 cells incubated for 48 hrs by sulforhodamine B assay; details: UO-31, 48 h; how it was run: as §3
K562 = test: Growth inhibition of human K562 cells incubated for 48 hrs by sulforhodamine B assay; details: K562, 48 h; how it was run: as §2
[18] = Growth inhibition of human HL-60(TB) cells assessed as cell growth at 10 uM incubated for 48 hrs by sulforhodamine B assay relative to control; details: HL-60, 48 h, read-out: Activity
How it was run: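 Single-dose screen in the NCI 60-cell-line panel at one final concentration of 10 µM. Two-day drug exposure with a sulforhodamine B endpoint. Values are growth percent for each cell line.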

NCI-H522 = test: Growth inhibition of human NCI-H522 cells assessed as cell growth at 10 uM incubated for 48 hrs by sulforhodamine B assay relative to control; details: NCI-H522, 48 h, read-out: Activity; how it was run: as §1
[19] = read-out: pLC50 (the source's name) (converted)

Compound: CC(C)[C@@]12C[C@@H](NC(=O)CO)[C@@](C)(O1)[C@@H]1CC[C@@H](C)[C@H]1[C@@H]2OC(=O)/C=C/C1CCCCC1
- growth at 10 µM [1]: 102%
- growth at 10 µM [2]: 106%
- growth at 10 µM [3]: 103%
- growth at 10 µM (M14): 104%
- growth at 10 µM (SK-MEL-5): 99.3%
- growth at 10 µM [4]: 92.6%
- growth at 10 µM (ACHN [5]): 99.9%
- growth at 10 µM [6]: 106%
- growth at 10 µM [7]: 116%
- growth at 10 µM [8]: 95.4%
- GI50 [9]: > 44.7 µM
- LC50 [9]: > 44.7 µM
- TGI ([9]; read-out: pTGI (converted)): > 44.7 µM
- GI50 (NCI-H460): > 44.7 µM
- CC50 (NCI-H460; [19]): > 44.7 µM
- TGI (NCI-H460; read-out: pTGI (converted)): > 44.7 µM
- GI50 [10]: > 44.7 µM
- CC50 [10, 19]: > 44.7 µM
- TGI ([10]; read-out: pTGI (converted)): > 44.7 µM
- GI50 [11]: > 44.7 µM
- LC50 [11]: > 44.7 µM
- TGI ([11]; read-out: pTGI (converted)): > 44.7 µM
- GI50 [12]: > 44.7 µM
- LC50 [12]: > 44.7 µM
- TGI ([12]; read-out: pTGI (converted)): > 44.7 µM
- GI50 [13]: > 44.7 µM
- LC50 [13]: > 44.7 µM
- TGI ([13]; read-out: pTGI (converted)): > 44.7 µM
- GI50 (KM12): > 44.7 µM
- LC50 (KM12): > 44.7 µM
- TGI (KM12; read-out: pTGI (converted)): > 44.7 µM
- GI50 (SK-MEL-28): > 44.7 µM
- LC50 (SK-MEL-28): > 44.7 µM
- TGI (SK-MEL-28; read-out: pTGI (converted)): > 44.7 µM
- GI50 [14]: > 44.7 µM
- LC50 (lethal concentration, 50% net cell kill) [14]: > 44.7 µM
- TGI ([14]; read-out: pTGI (converted)): > 44.7 µM
- GI50 [15]: > 44.7 µM
- LC50 [15]: > 44.7 µM
- TGI ([15]; read-out: pTGI (converted)): > 44.7 µM
- GI50 (NCI/ADR-RES): 40.7 µM
- LC50 (NCI/ADR-RES): > 44.7 µM
- TGI (NCI/ADR-RES; read-out: pTGI (converted)): > 44.7 µM
- GI50 (786-0): > 44.7 µM
- LC50 (786-0): > 44.7 µM
- TGI (786-0; read-out: pTGI (converted)): > 44.7 µM
- LC50 (A498): > 44.7 µM
- GI50 (A498; read-out: GI50): 5.62 µM
- GI50 (A498; read-out: pGI50 (converted)): 5.62 µM
- TGI (A498; read-out: pTGI (converted)): 21.4 µM
- GI50 (ACHN [16]): 17 µM
- LC50 (concentration killing 50% of cells) (ACHN [16]): > 44.7 µM
- TGI (ACHN [16]; read-out: pTGI (converted)): > 44.7 µM
- GI50 [17]: 10 µM
- CC50 [17, 19]: > 44.7 µM
- TGI ([17]; read-out: pTGI (converted)): 30.2 µM
- GI50 (K562): > 44.7 µM
- CC50 (K562; [19]): > 44.7 µM
- TGI (K562; read-out: pTGI (converted)): > 44.7 µM
- growth at 10 µM [18]: 111%
- growth at 10 µM (NCI-H522): 88.8%

Compound: CC(C)[C@@]12C[C@@H](NC(=O)CF)[C@@](C)(O1)[C@@H]1CC[C@@H](C)[C@H]1[C@@H]2OC(=O)/C=C/c1ccccc1
- growth at 10 µM [1]: 101%
- growth at 10 µM [2]: 97.7%
- growth at 10 µM [3]: 104%
- growth at 10 µM (M14): 96.7%
- growth at 10 µM (SK-MEL-5): 110%
- growth at 10 µM [4]: 102%
- growth at 10 µM (ACHN [5]): 105%
- growth at 10 µM [6]: 84%
- growth at 10 µM [7]: 115%
- growth at 10 µM [18]: 105%
- growth at 10 µM (NCI-H522): 103%
